Results reported in ChEMBL document CHEMBL4689842, “EUbOPEN Chemogenomics Library wave 1” (2021).

Assays:
Assay type in all cases: toxicity, cell-based
U2OS [1] = test: Multiplex assay against U2OS; details: human
Procedure, shortened: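 Per cents of healthy-nucleus cells form the tubulin, mitochondrial-mass and membrane-permeability phenotype values. Live cells were stained at seeding with Hoechst33342, BioTracker Green Microtubule Cytoskeleton Dye, MitoTracker Red and Annexin V Alexa Fluor 680. After compound addition they were imaged on a CQ1 microscope at 37°C and 5% CO2, and CellPathfinder machine-learning gating split them into Hoechst high-intensity objects or normal cells, normal cells into healthy, pyknosed or fragmented nuclei, and pyknosed cells into mitotic or apoptotic.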

U2OS [2] = test: Incucyte cell viability with U2OS; details: human, 10 µM, compound concentration 10 uM; further: filed as whole numbers so only -1 and 0 and 1 occur
HEK-293T = test: Incucyte cell viability with HEK293T; details: human, 10 µM, compound concentration 10 uM; further: filed as whole numbers so only -1 and 0 and 1 occur
Fibroblast = test: Incucyte cell viability with human fibroblast; details: 10 µM, compound concentration 10 uM; further: filed as whole numbers so only -1 and 0 and 1 occur
[3] = 12 h, 1 µM, compound concentration 1 uM, replicate 1
[4] = 12 h, 1 µM, compound concentration 1 uM, replicate 2
[5] = 12 h, 10 µM, compound concentration 10 uM, replicate 1
[6] = 12 h, 10 µM, compound concentration 10 uM, replicate 2
[7] = 24 h, 1 µM, compound concentration 1 uM, replicate 1
[8] = 24 h, 1 µM, compound concentration 1 uM, replicate 2
[9] = 24 h, 10 µM, compound concentration 10 uM, replicate 1
[10] = 24 h, 10 µM, compound concentration 10 uM, replicate 2
[11] = 48 h, 1 µM, compound concentration 1 uM, replicate 1
[12] = 48 h, 1 µM, compound concentration 1 uM, replicate 2
[13] = 48 h, 10 µM, compound concentration 10 uM, replicate 1
[14] = 48 h, 10 µM, compound concentration 10 uM, replicate 2
[15] = 0 h, replicate number 1, timepoint 0 hours
[16] = 24 h, replicate number 1, timepoint 24 hours

`Cc1ccc(S(=O)(=O)NC2c3ccccc3Oc3ccccc32)cc1` was tested, and the “Population Apoptotic (%)” value (U2OS [1]; [3]) was 47%, the “Population Fragmented Nuclei (%)” value (U2OS [1]; [3]) was 11% and the “Population Healthy Nuclei (%)” value (U2OS [1]; [3]) was 77%. The “Population Hoechst High Intensity Objects (%)” value (U2OS [1]; [3]) was 5%, the “Population Membrane Permeable-Phenotype (%)” value (U2OS [1]; [3]) was 6% and the “Population Mitochondria Different-Phenotype (%)” value (U2OS [1]; [3]) was 5%. For the same molecule, the “Population Mitotic Cells (%)” value (U2OS [1]; [3]) was 52%, the “Population Normal (%)” value (U2OS [1]; [3]) was 94% and the “Population Pyknosed Nuclei (%)” value (U2OS [1]; [3]) was 10%. The “Population Tubulin-Different-Phenotype (%)” value (U2OS [1]; [3]) was 5%, the “Total Cell Count” value (U2OS [1]; [3]) was 216 and the “Population Apoptotic (%)” value (U2OS [1]; [4]) was 0%. The “Population Fragmented Nuclei (%)” value (U2OS [1]; [4]) was 10%, the “Population Healthy Nuclei (%)” value (U2OS [1]; [4]) was 76% and the “Population Hoechst High Intensity Objects (%)” value (U2OS [1]; [4]) was 4%. For the same molecule, the “Population Membrane Permeable-Phenotype (%)” value (U2OS [1]; [4]) was 0%, the “Population Mitochondria Different-Phenotype (%)” value (U2OS [1]; [4]) was 16% and the “Population Mitotic Cells (%)” value (U2OS [1]; [4]) was 100%. The “Population Normal (%)” value (U2OS [1]; [4]) was 95%, the “Population Pyknosed Nuclei (%)” value (U2OS [1]; [4]) was 12% and the “Population Tubulin-Different-Phenotype (%)” value (U2OS [1]; [4]) was 2%. For the same molecule, the “Total Cell Count” value (U2OS [1]; [4]) was 49, the “Population Apoptotic (%)” value (U2OS [1]; [5]) was 71% and the “Population Fragmented Nuclei (%)” value (U2OS [1]; [5]) was 84%. For the same molecule, the “Population Healthy Nuclei (%)” value (U2OS [1]; [5]) was 12%, the “Population Hoechst High Intensity Objects (%)” value (U2OS [1]; [5]) was 7% and the “Population Membrane Permeable-Phenotype (%)” value (U2OS [1]; [5]) was 71%. The “Population Mitochondria Different-Phenotype (%)” value (U2OS [1]; [5]) was 28%, the “Population Mitotic Cells (%)” value (U2OS [1]; [5]) was 28% and the “Population Normal (%)” value (U2OS [1]; [5]) was 92%. For the same molecule, the “Population Pyknosed Nuclei (%)” value (U2OS [1]; [5]) was 2%, the “Population Tubulin-Different-Phenotype (%)” value (U2OS [1]; [5]) was 68% and the “Total Cell Count” value (U2OS [1]; [5]) was 507. The “Population Apoptotic (%)” value (U2OS [1]; [6]) was 95%, the “Population Fragmented Nuclei (%)” value (U2OS [1]; [6]) was 42% and the “Population Healthy Nuclei (%)” value (U2OS [1]; [6]) was 34%. The “Population Hoechst High Intensity Objects (%)” value (U2OS [1]; [6]) was 6%, the “Population Membrane Permeable-Phenotype (%)” value (U2OS [1]; [6]) was 44% and the “Population Mitochondria Different-Phenotype (%)” value (U2OS [1]; [6]) was 0%. The “Population Mitotic Cells (%)” value (U2OS [1]; [6]) was 4%, the “Population Normal (%)” value (U2OS [1]; [6]) was 93% and the “Population Pyknosed Nuclei (%)” value (U2OS [1]; [6]) was 23%. For the same molecule, the “Population Tubulin-Different-Phenotype (%)” value (U2OS [1]; [6]) was 50%, the “Total Cell Count” value (U2OS [1]; [6]) was 106 and the “Population Apoptotic (%)” value (U2OS [1]; [7]) was 59%. For the same molecule, the “Population Fragmented Nuclei (%)” value (U2OS [1]; [7]) was 57%, the “Population Healthy Nuclei (%)” value (U2OS [1]; [7]) was 25% and the “Population Hoechst High Intensity Objects (%)” value (U2OS [1]; [7]) was 0%. The “Population Membrane Permeable-Phenotype (%)” value (U2OS [1]; [7]) was 11%, the “Population Mitochondria Different-Phenotype (%)” value (U2OS [1]; [7]) was 17% and the “Population Mitotic Cells (%)” value (U2OS [1]; [7]) was 40%. For the same molecule, the “Population Normal (%)” value (U2OS [1]; [7]) was 100%, the “Population Pyknosed Nuclei (%)” value (U2OS [1]; [7]) was 16% and the “Population Tubulin-Different-Phenotype (%)” value (U2OS [1]; [7]) was 5%. The “Total Cell Count” value (U2OS [1]; [7]) was 132, the “Population Apoptotic (%)” value (U2OS [1]; [8]) was 25% and the “Population Fragmented Nuclei (%)” value (U2OS [1]; [8]) was 5%. For the same molecule, the “Population Healthy Nuclei (%)” value (U2OS [1]; [8]) was 88%, the “Population Hoechst High Intensity Objects (%)” value (U2OS [1]; [8]) was 7% and the “Population Membrane Permeable-Phenotype (%)” value (U2OS [1]; [8]) was 7%. The “Population Mitochondria Different-Phenotype (%)” value (U2OS [1]; [8]) was 15%, the “Population Mitotic Cells (%)” value (U2OS [1]; [8]) was 75% and the “Population Normal (%)” value (U2OS [1]; [8]) was 92%. The “Population Pyknosed Nuclei (%)” value (U2OS [1]; [8]) was 6%, the “Population Tubulin-Different-Phenotype (%)” value (U2OS [1]; [8]) was 13% and the “Total Cell Count” value (U2OS [1]; [8]) was 65. For the same molecule, the “Population Apoptotic (%)” value (U2OS [1]; [9]) was 71%, the “Population Fragmented Nuclei (%)” value (U2OS [1]; [9]) was 69% and the “Population Healthy Nuclei (%)” value (U2OS [1]; [9]) was 27%. For the same molecule, the “Population Hoechst High Intensity Objects (%)” value (U2OS [1]; [9]) was 6%, the “Population Membrane Permeable-Phenotype (%)” value (U2OS [1]; [9]) was 34% and the “Population Mitochondria Different-Phenotype (%)” value (U2OS [1]; [9]) was 18%. For the same molecule, the “Population Mitotic Cells (%)” value (U2OS [1]; [9]) was 28%, the “Population Normal (%)” value (U2OS [1]; [9]) was 93% and the “Population Pyknosed Nuclei (%)” value (U2OS [1]; [9]) was 2%. The “Population Tubulin-Different-Phenotype (%)” value (U2OS [1]; [9]) was 19%, the “Total Cell Count” value (U2OS [1]; [9]) was 321 and the “Population Apoptotic (%)” value (U2OS [1]; [10]) was 100%. The “Population Fragmented Nuclei (%)” value (U2OS [1]; [10]) was 10%, the “Population Healthy Nuclei (%)” value (U2OS [1]; [10]) was 68% and the “Population Hoechst High Intensity Objects (%)” value (U2OS [1]; [10]) was 4%. The “Population Membrane Permeable-Phenotype (%)” value (U2OS [1]; [10]) was 20%, the “Population Mitochondria Different-Phenotype (%)” value (U2OS [1]; [10]) was 14% and the “Population Mitotic Cells (%)” value (U2OS [1]; [10]) was 0%. The “Population Normal (%)” value (U2OS [1]; [10]) was 95%, the “Population Pyknosed Nuclei (%)” value (U2OS [1]; [10]) was 21% and the “Population Tubulin-Different-Phenotype (%)” value (U2OS [1]; [10]) was 43%. For the same molecule, the “Total Cell Count” value (U2OS [1]; [10]) was 84, the “Population Apoptotic (%)” value (U2OS [1]; [11]) was 50% and the “Population Fragmented Nuclei (%)” value (U2OS [1]; [11]) was 8%. For the same molecule, the “Population Healthy Nuclei (%)” value (U2OS [1]; [11]) was 85%, the “Population Membrane Permeable-Phenotype (%)” value (U2OS [1]; [11]) was 0% and the “Population Mitochondria Different-Phenotype (%)” value (U2OS [1]; [11]) was 7%. The “Population Mitotic Cells (%)” value (U2OS [1]; [11]) was 50%, the “Population Pyknosed Nuclei (%)” value (U2OS [1]; [11]) was 6% and the “Population Tubulin-Different-Phenotype (%)” value (U2OS [1]; [11]) was 3%. For the same molecule, the “Total Cell Count” value (U2OS [1]; [11]) was 429, the “Population Apoptotic (%)” value (U2OS [1]; [12]) was 25% and the “Population Fragmented Nuclei (%)” value (U2OS [1]; [12]) was 5%. The “Population Healthy Nuclei (%)” value (U2OS [1]; [12]) was 90%, the “Population Hoechst High Intensity Objects (%)” value (U2OS [1]; [12]) was 2% and the “Population Membrane Permeable-Phenotype (%)” value (U2OS [1]; [12]) was 10%. For the same molecule, the “Population Mitochondria Different-Phenotype (%)” value (U2OS [1]; [12]) was 18%, the “Population Mitotic Cells (%)” value (U2OS [1]; [12]) was 75% and the “Population Normal (%)” value (U2OS [1]; [12]) was 97%. For the same molecule, the “Population Pyknosed Nuclei (%)” value (U2OS [1]; [12]) was 4%, the “Population Tubulin-Different-Phenotype (%)” value (U2OS [1]; [12]) was 10% and the “Total Cell Count” value (U2OS [1]; [12]) was 93. For the same molecule, the “Population Apoptotic (%)” value (U2OS [1]; [13]) was 44%, the “Population Fragmented Nuclei (%)” value (U2OS [1]; [13]) was 11% and the “Population Healthy Nuclei (%)” value (U2OS [1]; [13]) was 82%. The “Population Hoechst High Intensity Objects (%)” value (U2OS [1]; [13]) was 3%, the “Population Membrane Permeable-Phenotype (%)” value (U2OS [1]; [13]) was 3% and the “Population Mitochondria Different-Phenotype (%)” value (U2OS [1]; [13]) was 12%. The “Population Mitotic Cells (%)” value (U2OS [1]; [13]) was 55%, the “Population Normal (%)” value (U2OS [1]; [13]) was 96% and the “Population Pyknosed Nuclei (%)” value (U2OS [1]; [13]) was 6%. For the same molecule, the “Population Tubulin-Different-Phenotype (%)” value (U2OS [1]; [13]) was 12%, the “Total Cell Count” value (U2OS [1]; [13]) was 155 and the “Population Apoptotic (%)” value (U2OS [1]; [14]) was 75%. The “Population Fragmented Nuclei (%)” value (U2OS [1]; [14]) was 7%, the “Population Healthy Nuclei (%)” value (U2OS [1]; [14]) was 84% and the “Population Hoechst High Intensity Objects (%)” value (U2OS [1]; [14]) was 4%. The “Population Membrane Permeable-Phenotype (%)” value (U2OS [1]; [14]) was 17%, the “Population Mitochondria Different-Phenotype (%)” value (U2OS [1]; [14]) was 14% and the “Population Mitotic Cells (%)” value (U2OS [1]; [14]) was 25%. For the same molecule, the “Population Normal (%)” value (U2OS [1]; [14]) was 95%, the “Population Pyknosed Nuclei (%)” value (U2OS [1]; [14]) was 7% and the “Population Tubulin-Different-Phenotype (%)” value (U2OS [1]; [14]) was 37%. The “Total Cell Count” value (U2OS [1]; [14]) was 109, the “Growth Rate” value (U2OS [2]; [15]) was 0 and the “Growth Rate” value (U2OS [2]; 18 h, replicate number 2, timepoint 18 hours) was 1. The “Growth Rate” value (U2OS [2]; [16]) was 1, the “Growth Rate” value (U2OS [2]; 24 h, replicate number 2, timepoint 24 hours) was 0 and the “Growth Rate” value (HEK-293T; [15]) was 0. The “Growth Rate” value (HEK-293T; 12 h, replicate number 1, timepoint 12 hours) was 1, the “Growth Rate” value (HEK-293T; 18 h, replicate number 1, timepoint 18 hours) was 1 and the “Growth Rate” value (HEK-293T; [16]) was 0. For the same molecule, the “Growth Rate” value (Fibroblast; [15]) was 0 and the “Growth Rate” value (Fibroblast; [16]) was 1.
